# Measurements taken from ChEMBL document CHEMBL4665829, “Synthesis, Structure-Activity Relationship, and Antimalarial Efficacy of 6-Chloro-2-arylvinylquinolines” (J Med Chem, 2020).
# Activity calls are given as the source filed them. No cut-off for these calls is given here.
# Tested on: not listed separately
# Test: Resistant index, ratio of EC50 for antiplasmodial activity against chloroquine-resistant Plasmodium falciparum Dd2 to antiplasmodial activity against chloroquine-sensitive Plasmodium falciparum 3D7
# Type: functional
# Settings: not given
row,SMILES,Ratio EC50
1,CN(C)CCNc1cc(/C=C/C2CCCCC2)nc2ccc(Cl)cc12,> 1.3
2,COc1ccc2nc(/C=C/c3cc(NCCN(C)C)c4cc(Cl)ccc4n3)ccc2c1,> 1.3
3,COc1ccc2nc(/C=C/c3cc(OC)c(OC)c(OC)c3)cc(NCCN(C)C)c2c1,> 1.3
4,CN(C)CCNc1cc(/C=C/c2ccccc2F)nc2ccc(Cl)cc12,0.5
5,COc1ccc2nc(/C=C/c3ccc(OC)c(OC)c3)cc(NCCN(C)C)c2c1,> 1.3
6,CN(C)CCNc1cc(/C=C/c2cc3ccccc3[nH]2)nc2ccc(Cl)cc12,> 1.3
7,CN(C)CCNc1cc(/C=C/c2cccc3ccccc23)nc2ccc(Cl)cc12,> 1.3
8,COc1ccc2nc(/C=C/c3ccccc3)cc(NCCN(C)C)c2c1,> 1.3
9,CN(C)CCNc1cc(/C=C/c2ccc(N(C)C)cc2)nc2ccc(Cl)cc12,> 1.3
10,CN(C)CCNc1cc(/C=C/c2cncnc2)nc2ccc(Cl)cc12,> 1.3
11,Fc1ccc(/C=C/c2cc(NCCN3CCOCC3)c3cc(Cl)ccc3n2)cc1,0.6
12,CN1CCN(CCCCNc2cc(/C=C/c3ccncc3)nc3ccc(Cl)cc23)CC1,0.9

# Tested on: Plasmodium falciparum
# Test: Antiplasmodial activity against chloroquine-sensitive Plasmodium falciparum 3D7 infected in human erythrocytes assessed as reduction in microbial growth after 72 hrs by SYBR green I staining based fluorescence assay
# Type: functional, organism-based
# Settings: 3D7, Erythrocyte
# Summary of the method: (§1)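 SYBR Green I assay: twofold serial dilutions on P. falciparum cultures at 1% parasitemia, 1% hematocrit, 37 °C, 5% CO₂, 72 h, max 0.1% DMSO. DMSO and CQ as growth and inhibition controls. Plates frozen at −80 °C, thawed, lysed in Tris/saponin/EDTA/Triton buffer with 0.01% SYBR Green I, 1 h dark at room temperature. Fluorescence read at 485 ex/530 em. EC50 by nonlinear dose–response fit.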
row,SMILES,EC50 [nM]
1,Clc1ccc2nc(/C=C/c3ccncc3)cc(Nc3ccc(N4CCCCC4)cc3)c2c1,155
2,CN(C)CCNc1cc(/C=C/c2ccccc2F)nc2ccc(Cl)cc12,55.9
3,Clc1ccc2nc(/C=C/c3ccncc3)cc(N3CCN(c4ccccn4)CC3)c2c1,155
4,Fc1ccc(/C=C/c2cc(N3CCN(c4ccccn4)CC3)c3cc(Cl)ccc3n2)cc1,155
5,Fc1ccc(/C=C/c2cc(Nc3ccc(N4CCCCC4)cc3)c3cc(Cl)ccc3n2)cc1,155
6,Fc1ccc(/C=C/c2cc(NCCN3CCOCC3)c3cc(Cl)ccc3n2)cc1,41.8
7,CN1CCN(CCCCNc2cc(/C=C/c3ccncc3)nc3ccc(Cl)cc23)CC1,36.1
8,Fc1ccc(/C=C/c2cc(N3CCC(N4CCCCC4)CC3)c3cc(Cl)ccc3n2)cc1,155

# Same assay, conditions: Erythrocyte
row,SMILES,Activity
1,COc1ccc2nc(/C=C/c3cc(OC)c(OC)c(OC)c3)cc(NCCN(C)C)c2c1,Active
2,COc1ccc2nc(/C=C/c3ccc(OC)c(OC)c3)cc(NCCN(C)C)c2c1,Active
3,Fc1ccc(/C=C/c2cc(NCCCCN3CCOCC3)c3cc(Cl)ccc3n2)cn1,Active
4,COc1ccc2nc(/C=C/c3ccccc3)cc(NCCN(C)C)c2c1,Active
5,Fc1cccnc1/C=C/c1cc(NCCCCN2CCOCC2)c2cc(Cl)ccc2n1,Active
6,Fc1cc(F)c(F)c(/C=C/c2cc(NCCCCN3CCOCC3)c3cc(Cl)ccc3n2)c1,Active
7,Fc1cc(F)c(/C=C/c2cc(NCCCCN3CCOCC3)c3cc(Cl)ccc3n2)cc1F,Active

# Tested on: HepG2
# Test: Cytotoxicity against human HepG2 cells assessed as reduction in cell viability after 48 hrs by MTS assay
# Type: cell-based
# Settings: HepG2, 48 h
# Summary of the method: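 HepG2 cells were seeded at 2250 per well and grown 24 h at 37 °C, 5% CO₂. Serial dilutions starting at 25 μM were added for a further 48 h. MTS was then added for 3 h at 37 °C and absorbance read at 490 nm. EC₅₀ came from nonlinear dose–response fits.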
row,SMILES,EC50 [nM]
1,CN(C)CCNc1cc(/C=C/c2ccccc2F)nc2ccc(Cl)cc12,4830
2,Fc1ccc(/C=C/c2cc(NCCN3CCOCC3)c3cc(Cl)ccc3n2)cc1,17200
3,CN1CCN(CCCCNc2cc(/C=C/c3ccncc3)nc3ccc(Cl)cc23)CC1,8380

# Tested on: Plasmodium falciparum
# Test: Antiplasmodial activity against chloroquine-resistant Plasmodium falciparum Dd2 infected in human erythrocytes assessed as reduction in microbial growth after 72 hrs by SYBR green I staining based fluorescence assay
# Type: functional, organism-based
# Settings: Dd2, Erythrocyte
# Summary of the method: as §1
row,SMILES,EC50 [nM]
1,Fc1cc(F)cc(/C=C/c2cc(NCCCCN3CCOCC3)c3cc(Cl)ccc3n2)c1,185
2,COc1ccc(/C=C/c2cc(NCCN(C)C)c3cc(OC)ccc3n2)cc1,43.6
3,CN(C)CCCCNc1cc(/C=C/c2ccc([N+](=O)[O-])cc2)nc2ccc(Cl)cc12,52.5
4,Clc1ccc2nc(/C=C/c3ccncc3)cc(Nc3ccc(N4CCCCC4)cc3)c2c1,793
5,CN(C)CCNc1cc(/C=C/C2CCCCC2)nc2ccc(Cl)cc12,394
6,COc1ccc2nc(/C=C/c3cc(NCCN(C)C)c4cc(Cl)ccc4n3)ccc2c1,281
7,Fc1ccc(/C=C/c2cc(NCCCCN3CCOCC3)c3cc(Cl)ccc3n2)nc1,73.1
8,FC(F)(F)c1cccc(/C=C/c2cc(NCCCCN3CCOCC3)c3cc(Cl)ccc3n2)c1,33.9
9,COc1ccc2nc(/C=C/c3cccs3)cc(NCCN(C)C)c2c1,80
10,FC(F)(F)c1cc(/C=C/c2cc(NCCCCN3CCOCC3)c3cc(Cl)ccc3n2)cc(C(F)(F)F)c1,108
11,COc1ccc2nc(/C=C/c3cc(OC)c(OC)c(OC)c3)cc(NCCN(C)C)c2c1,74.2
12,Clc1ccc2nc(/C=C/c3ccncc3)cc(NCCN3CCOCC3)c2c1,137
13,CN(C)CCNc1cc(/C=C/c2ccc(F)cc2)nc2ccc(F)cc12,30.9
14,Cc1cc(NCCN(C)C)c2cc(Cl)ccc2n1,732
15,COc1ccc2nc(/C=C/c3ccc(F)cc3)cc(NCCN(C)C)c2c1,32.9
16,CN(C)CCNc1cc(/C=C/c2ccc([N+](=O)[O-])cc2)nc2ccc(F)cc12,30.9
17,FC(F)(F)Oc1ccc(/C=C/c2cc(NCCCCN3CCOCC3)c3cc(Cl)ccc3n2)cc1,56.6
18,Clc1ccc2nc(/C=C/c3ccncc3)cc(N3CCOCC3)c2c1,3590
19,Fc1ccc(/C=C/c2cc(N3CCCC3)c3cc(Cl)ccc3n2)cc1,428
20,CN1CCN(CCNc2cc(/C=C/c3ccncc3)nc3ccc(Cl)cc23)CC1,53.3
21,COc1ccc2nc(/C=C/c3ccccc3[N+](=O)[O-])cc(NCCN(C)C)c2c1,56.3
22,Clc1ccc2nc(-c3ccncc3)cc(NCCCCN3CCOCC3)c2c1,796

row,SMILES,EC50 [nM]
1,CN(C)CCNc1cc(/C=C/c2ccco2)nc2ccc(F)cc12,82.6
2,Clc1ccc2nc(/C=C/c3ccncc3)cc(N3CCCC3)c2c1,1180
3,CN(C)CCCCNc1cc(/C=C/c2ccccc2)nc2ccc(Cl)cc12,68
4,COc1ccc(/C=C/c2cc(NCCN(C)C)c3cc(Cl)ccc3n2)cc1OC,38.9
5,CN(C)CCNc1cc(/C=C/c2ccccc2F)nc2ccc(Cl)cc12,26
6,COc1ccc2nc(/C=C/c3ccc(OC)c(OC)c3)cc(NCCN(C)C)c2c1,187
7,Fc1cc(/C=C/c2cc(NCCCCN3CCOCC3)c3cc(Cl)ccc3n2)cc(F)c1F,130
8,Fc1ccc(/C=C/c2cc(NCCCCN3CCOCC3)c3cc(Cl)ccc3n2)cn1,54.6
9,CN(C)CCNc1cc(/C=C/c2ccccn2)nc2ccc(Cl)cc12,67.5
10,CN(C)CCNc1cc(/C=C/c2ccccc2)nc2ccc(Cl)cc12,22.4
11,Fc1cnccc1/C=C/c1cc(NCCCCN2CCOCC2)c2cc(Cl)ccc2n1,79.6
12,COc1ccc2nc(/C=C/c3cccnc3)cc(NCCN(C)C)c2c1,71
13,Cc1cc(NCCCCN(C)C)c2cc(Cl)ccc2n1,1240
14,COc1ccc2nc(/C=C/c3cccc([N+](=O)[O-])c3)cc(NCCN(C)C)c2c1,49.5
15,FC(F)(F)c1ccccc1/C=C/c1cc(NCCCCN2CCOCC2)c2cc(Cl)ccc2n1,104
16,COc1ccc2nc(/C=C/c3ccncc3)cc(NCCN(C)C)c2c1,38.8
17,COc1ccc2nc(/C=C/c3ccco3)cc(NCCN(C)C)c2c1,88.7
18,CN(C)CCNc1cc(/C=C/c2ccncc2)nc2ccc(F)cc12,36.1
19,CN(C)CCNc1cc(/C=C/c2ccc(F)cc2)nc2ccccc12,25.5
20,Clc1ccc2nc(/C=C/c3ccncc3)cc(N3CCN(c4ccccn4)CC3)c2c1,2570
21,CN(C)CCNc1cc(/C=C/c2cc3ccccc3[nH]2)nc2ccc(Cl)cc12,95.9
22,Clc1ccc2nc(/C=C/C=C/c3ccccc3)cc(NCCCCN3CCOCC3)c2c1,143

row,SMILES,EC50 [nM]
1,COc1cc(/C=C/c2cc(NCCN(C)C)c3cc(F)ccc3n2)cc(OC)c1OC,38.6
2,Fc1ccc(/C=C/c2cc(N3CCN(c4ccccn4)CC3)c3cc(Cl)ccc3n2)cc1,3300
3,CN(C)CCNc1cc(/C=C/c2ccccc2)nc2ccc(F)cc12,21
4,CN(C)CCNc1cc(/C=C/c2cccc3ccccc23)nc2ccc(Cl)cc12,373
5,CN(C)CCNc1cc(/C=C/c2cccs2)nc2ccc(Cl)cc12,29.7
6,COc1ccc2nc(/C=C/c3ccccc3)cc(NCCN(C)C)c2c1,41.2
7,CN(C)CCNc1cc(CCc2ccncc2)nc2ccc(Cl)cc12,259
8,Clc1ccc2nc(-c3ccccc3)cc(NCCCCN3CCOCC3)c2c1,423
9,Fc1cccnc1/C=C/c1cc(NCCCCN2CCOCC2)c2cc(Cl)ccc2n1,197
10,Fc1ccc(/C=C/c2cc(Nc3ccc(N4CCCCC4)cc3)c3cc(Cl)ccc3n2)cc1,667
11,CN(C)CCNc1cc(/C=C/c2ccc(N(C)C)cc2)nc2ccc(Cl)cc12,88.3
12,CN(C)CCNc1cc(/C=C/c2cncnc2)nc2ccc(Cl)cc12,155
13,CN(C)CCCCNc1cc(/C=C/c2ccc(F)cc2)nc2ccc(Cl)cc12,51.2
14,CN(C)CCNc1cc(/C=C/c2ccccc2)nc2ccccc12,80.7
15,N#Cc1ccc(/C=C/c2cc(N3CCOCC3)c3cc(Cl)ccc3n2)cc1,1010
16,CN(C)CCNc1cc(/C=C/c2ccc([N+](=O)[O-])cc2)nc2ccccc12,47.9
17,Clc1ccc2nc(/C=C/c3ccncc3)cc(NCCN3CCCC3)c2c1,67.7
18,COc1ccc(/C=C/c2cc(NCCN(C)C)c3cc(F)ccc3n2)cc1,37.8
19,FC(F)(F)c1ccc(/C=C/c2cc(NCCCN3CCOCC3)c3cc(Cl)ccc3n2)cc1,84.8
20,CN(C)CCNc1cc(/C=C/c2ccc([N+](=O)[O-])cc2)nc2ccc(Cl)cc12,28.7
21,Fc1ccc(/C=C/c2cc(NCCN3CCOCC3)c3cc(Cl)ccc3n2)cc1,24.2
22,COc1ccc2nc(CCc3ccncc3)cc(NCCN(C)C)c2c1,709

row,SMILES,EC50 [nM]
1,COc1ccc(/C=C/c2cc(NCCN(C)C)c3cc(Cl)ccc3n2)cc1,34.8
2,Fc1ccc(/C=C/C=C/c2cc(NCCCCN3CCOCC3)c3cc(Cl)ccc3n2)cc1,96.5
3,CN(C)CCNc1cc(/C=C/c2cccnc2)nc2ccc(Cl)cc12,33.6
4,CN1CCN(CCCCNc2cc(/C=C/c3ccccc3)nc3ccc(Cl)cc23)CC1,58.9
5,COc1ccc2nc(/C=C/c3ccccn3)cc(NCCN(C)C)c2c1,1030
6,CN1CCN(CCCCNc2cc(/C=C/c3ccc(F)cc3)nc3ccc(Cl)cc23)CC1,43
7,Fc1cc(F)c(F)c(/C=C/c2cc(NCCCCN3CCOCC3)c3cc(Cl)ccc3n2)c1,588
8,Clc1ccc2nc(/C=C/c3ccccc3)cc(NCCN3CCCC3)c2c1,107
9,COc1cc(/C=C/c2cc(NCCN(C)C)c3cc(Cl)ccc3n2)cc(OC)c1OC,44.4
10,COc1ccc(/C=C/c2cc(NCCN(C)C)c3cc(F)ccc3n2)cc1OC,41.1
11,CN(C)CCNc1cc(/C=C/c2cccs2)nc2ccc(F)cc12,111
12,Fc1ccc(/C=C/c2cc(NCCCN3CCOCC3)c3cc(Cl)ccc3n2)cc1,40.8
13,Fc1ccc(/C=C/c2cc(NCCCCN3CCOCC3)c3cc(Cl)ccc3n2)c(F)c1,72.6
14,CN(C)CCNc1cc(/C=C/c2ccco2)nc2ccc(Cl)cc12,37
15,Fc1cc(F)c(/C=C/c2cc(NCCCCN3CCOCC3)c3cc(Cl)ccc3n2)cc1F,197
16,CN1CCN(CCCCNc2cc(/C=C/c3ccncc3)nc3ccc(Cl)cc23)CC1,33.4
17,COc1ccc2nc(/C=C/c3ccc([N+](=O)[O-])cc3)cc(NCCN(C)C)c2c1,28.6
18,Fc1ccc(/C=C/c2cc(N3CCC(N4CCCCC4)CC3)c3cc(Cl)ccc3n2)cc1,487
19,CN(C)CCNc1cc(/C=C/c2nccs2)nc2ccc(Cl)cc12,240
20,Fc1ccc(/C=C/c2cc(N3CCOCC3)c3cc(Cl)ccc3n2)cc1,6750
21,COc1ccc2nc(C)cc(NCCN(C)C)c2c1,5520
22,Fc1ccc(/C=C/c2cc(NCCN3CCCC3)c3cc(Cl)ccc3n2)cc1,92.3

# Tested on: not listed separately
# Test: Selectivity index, ratio of EC50 for cytotoxicity against human HepG2 cells to antiplasmodial activity against chloroquine-resistant Plasmodium falciparum Dd2
# Type: toxicity, cell-based
# Settings: read-out: Ratio EC50
row,SMILES,selectivity ratio
1,CN(C)CCNc1cc(/C=C/c2ccccc2F)nc2ccc(Cl)cc12,186
2,Fc1ccc(/C=C/c2cc(NCCN3CCOCC3)c3cc(Cl)ccc3n2)cc1,711
3,CN1CCN(CCCCNc2cc(/C=C/c3ccncc3)nc3ccc(Cl)cc23)CC1,251
